From PubChem BioAssay
KCNK3 block: human KCNK3 channel inhibitors, primary screen, CHO cells, FluxOR thallium flux, B-score; FluxOR fluorescence; active compounds read low; actives 0.84% (n = 340,000); B-score at 10 µM; Potassium channel subfamily K member 3 (Homo sapiens), O14649;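 active = B-score under library mean minus 4 SD, starting fluorescence ratio at most library mean plus 5 SD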;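 note: more negative B-score means stronger inhibition of thallium flux through KCNK3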
Target sequence (O14649 whole entry, looked up): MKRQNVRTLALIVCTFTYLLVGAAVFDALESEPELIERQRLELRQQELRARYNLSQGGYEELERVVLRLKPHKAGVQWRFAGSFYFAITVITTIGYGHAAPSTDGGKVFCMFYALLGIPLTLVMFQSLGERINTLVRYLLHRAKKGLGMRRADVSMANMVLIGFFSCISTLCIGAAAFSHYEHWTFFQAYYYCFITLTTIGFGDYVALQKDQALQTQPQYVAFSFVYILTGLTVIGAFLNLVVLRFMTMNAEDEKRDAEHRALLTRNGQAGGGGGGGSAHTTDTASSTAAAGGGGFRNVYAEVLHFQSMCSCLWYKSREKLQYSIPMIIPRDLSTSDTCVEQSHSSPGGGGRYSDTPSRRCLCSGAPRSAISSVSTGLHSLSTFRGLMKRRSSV
KCNQ1 pot: potentiators or activators of KCNQ1 channel, primary screen, cell-based, thallium flux, high-throughput | CHO-K1 KCNQ1, thallium flux FluxOR fluorescence; active compounds read high | AID 2648, 2010 | Potassium voltage-gated channel subfamily KQT member 1 (Homo sapiens), P51787 | B-score at 10 µM | actives 0.35% (n = 310,000);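 active = fluorescence ratio B-score, a plate-corrected score, at least three library SD, with initial intensity B-score within 5 SD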
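Test system: CHO-K1 cells stably expressing KCNQ1 / Medium: assay buffer / Also added: depolarizing K+/Tl+ stimulus, K2SO4 and Tl2SO4 each 12.5 mM in 5x stock / Incubation: 90 min dye loading and 20 min compound exposure, both at room temperature / Signal: thallium influx via FluxOR fluorescence, kinetic imaging / Evaluation: B score of baseline-normalized fluorescence ratio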
hERG rescue: hERG rescue from dofetilide block, primary screen, cell-based, CHO-hERG, FluxOR thallium flux, dofetilide IC70. Voltage-gated inwardly rectifying potassium channel KCNH2 (Homo sapiens), Q12809. dofetilide IC70 present. activation (rescue from dofetilide block), less the hit threshold, % at 10 µM. actives 0.51% (n = 310,000);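 active = activation above the mean of controls blocked by dofetilide plus 5 SD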;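 note: thallium influx through hERG after potassium depolarization seen as dye fluorescence rise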
KCNQ1 inh: inhibitors of human KCNQ1 channel, primary screen, cell-based, thallium flux, high-throughput | actives 1.3% (n = 310,000) | AID 2642, 2010 | Potassium voltage-gated channel subfamily KQT member 1 (Homo sapiens), P51787 | B-score at 10 µM | CHO-K1 KCNQ1, FluxOR thallium flux fluorescence; active compounds read high;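 active = compounds whose thallium flux B-score, printed positive for inhibition, exceeds three library SD while starting fluorescence stays within three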;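 note: channel opened by potassium depolarization with thallium stimulus after 20 min compound exposure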
KCNK9 inh: KCNK9 potassium channel inhibitors, primary screen, HEK293 cells, thallium flux; FluxOR thallium flux fluorescence; active compounds read low; actives 1.2% (n = 310,000); B-score at 10 µM; AID 488922, 2010;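 active = ratio B-score over 3 SD below the library mean, with starting fluorescence within 5 SD of its mean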;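 note: negative B-score means less thallium flux so channel inhibition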
KCNK9 inh conf: KCNK9 potassium channel inhibitors, confirmation, HEK293 cells, thallium flux, duplicate; shares compounds with KCNK9 inh; FluxOR thallium flux fluorescence; inhibition, % at 10 µM; actives 43% (n = 4,900); AID 492992, 2010;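 active = thallium signal inhibited by more than 5 SD of the compound-free buffer control wells, on both duplicate plates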;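 note: 0% = assay buffer control wells without compound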
Kir2-1 spec: mouse Kir2.1 channel inhibition, confirmation, selectivity assay for KCNK9 modulator project, cell-based, HEK293, thallium flux; actives 4% (n = 4,900); Kir2.1 cells, FluxOR thallium flux fluorescence; shares compounds with KCNK9 inh; inhibition, % at 10 µM;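 active = thallium signal drop more than 5 SD beyond the mean of the no-compound control wells, seen in both duplicate plates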;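 note: signal is fluorescence rise after thallium addition divided by baseline fluorescence; plate controls were assay buffer only for no effect and full block by chlorpromazine control for full effect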
KCNK9 uninduced: thallium flux in non-induced HEK293 cells, confirmation, counter-screen for KCNK9 inhibitor project, cell-based, second counter screen, non-induced KCNK9-HEK293; shares compounds with KCNK9 inh; FluxOR thallium flux; inhibition, % at 10 µM; actives 40% (n = 4,900); AID 492997, 2010;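 active = thallium signal drop beyond 5 SD of the untreated control mean, on both duplicate plates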;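 note: plate controls were buffer only IC0 wells for no effect and SID17386958 at its maximal inhibitory level for full effect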
Active calls of the source: *. An excerpt weighted towards active compounds, which were near 3.1% of everything screened.

How did Cc1ccccc1CSCCNC(=O)CCSc1ccccc1 do in these assays?
KCNK3 block: inactive; KCNQ1 pot: inactive; hERG rescue: -19.8; KCNQ1 inh: inactive; KCNK9 inh: inactive; KCNK9 inh conf: inactive; Kir2-1 spec: inactive; KCNK9 uninduced: inactive

What do the screens show for `CCCCCCCc1c(C#N)c(N)[nH]c(=S)c1C#N`?
KCNK3 block: inactive; KCNQ1 pot: inactive; hERG rescue: -18.9; KCNQ1 inh: 7*; KCNK9 inh: inactive; KCNK9 inh conf: inactive; Kir2-1 spec: inactive; KCNK9 uninduced: inactive

What do the screens show for `COc1ccccc1CC(=O)Nc1nc(-c2ccc(F)c(F)c2)cs1`?
KCNK3 block: inactive; KCNQ1 pot: inactive; hERG rescue: -10.8; KCNQ1 inh: inactive; KCNK9 inh: -17.1*; KCNK9 inh conf: inactive; Kir2-1 spec: inactive; KCNK9 uninduced: 39.0%*

How did Cc1ccccc1CN(C)CC(=O)Nc1ccccc1-c1ccccc1 do in these assays?
KCNK3 block: inactive; KCNQ1 pot: inactive; hERG rescue: -7.6; KCNQ1 inh: inactive; KCNK9 inh: -10*; KCNK9 inh conf: 71.0%*; Kir2-1 spec: 55.0%*; KCNK9 uninduced: 41.5%*

Results for Cc1[nH]c2ccccc2c1/C=N/NC(=O)c1cccs1 ?
KCNK3 block: inactive; KCNQ1 pot: inactive; hERG rescue: -14.4; KCNQ1 inh: inactive; KCNK9 inh: inactive

What do the screens show for `O=C(c1ccccc1Br)N1CCC(c2nc3ccccc3s2)CC1`?
KCNK3 block: inactive; KCNQ1 pot: inactive; hERG rescue: -21.8; KCNQ1 inh: inactive; KCNK9 inh: inactive

How did CC(NC(=O)CSCc1ccccc1Br)c1ccccc1 (stereo not given) do in these assays?
KCNK3 block: inactive; KCNQ1 pot: inactive; hERG rescue: -20.5; KCNQ1 inh: inactive; KCNK9 inh: inactive; KCNK9 inh conf: inactive; Kir2-1 spec: inactive; KCNK9 uninduced: inactive

Results for COc1cc(/C=N/Nc2nc(Nc3ccccc3)nc(-n3nc(C)cc3C)n2)cc(OC)c1OC ?
KCNK3 block: inactive; KCNQ1 pot: inactive; hERG rescue: -30.7; KCNQ1 inh: 8*; KCNK9 inh: -9.42*; KCNK9 inh conf: 46.0%*; Kir2-1 spec: inactive; KCNK9 uninduced: inactive

How did Cc1ccnc(NC(=S)N2CCN(c3cccc(C(F)(F)F)c3)CC2)c1 do in these assays?
KCNK3 block: inactive; KCNQ1 pot: inactive; hERG rescue: -15.6; KCNQ1 inh: inactive; KCNK9 inh: inactive; KCNK9 inh conf: inactive; Kir2-1 spec: inactive; KCNK9 uninduced: inactive

Results for COc1ccc(O)c(/C=N/Nc2nc(Nc3ccccc3)nc(-n3nc(C)cc3C)n2)c1 ?
KCNK3 block: inactive; KCNQ1 pot: inactive; hERG rescue: -15.1; KCNQ1 inh: 10*; KCNK9 inh: -12.4*; KCNK9 inh conf: 46.5%*; Kir2-1 spec: inactive; KCNK9 uninduced: inactive

What do the screens show for `CC(/C=C1\SC(=S)N(C(C(=O)O)c2ccccc2)C1=O)=C\c1ccccc1` (stereo not given)?
KCNK3 block: inactive; KCNQ1 pot: inactive; hERG rescue: -18.9; KCNQ1 inh: inactive; KCNK9 inh: inactive; KCNK9 inh conf: inactive; Kir2-1 spec: inactive; KCNK9 uninduced: inactive

How did CCOC(=O)c1cccc(N/C=C/C(=O)c2ccc(OC)c(OC)c2)c1 do in these assays?
KCNK3 block: inactive; KCNQ1 pot: inactive; hERG rescue: 4.3; KCNQ1 inh: inactive; KCNK9 inh: -16.4*; KCNK9 inh conf: 76.0%*; Kir2-1 spec: inactive; KCNK9 uninduced: 38.5%*

How did Cc1cc(Oc2cnn(C(C)(C)C)c(=O)c2Cl)cc(C(C)C)c1 do in these assays?
KCNK3 block: inactive; KCNQ1 pot: inactive; hERG rescue: -20.8; KCNQ1 inh: inactive; KCNK9 inh: inactive; KCNK9 inh conf: inactive; Kir2-1 spec: inactive; KCNK9 uninduced: inactive

How did CN1c2ccccc2C(C)(C)[C@]12C=Cc1cc(O)ccc1O2 do in these assays?
KCNK3 block: inactive; KCNQ1 pot: inactive; hERG rescue: -27.1; KCNQ1 inh: 13*; KCNK9 inh: inactive; KCNK9 inh conf: inactive; Kir2-1 spec: 33.0%*; KCNK9 uninduced: inactive

How did Cc1ccc(S(=O)(=O)N(C)C)cc1NC(=S)NC(C)CCC(C)C (stereo not given) do in these assays?
KCNK3 block: inactive; KCNQ1 pot: inactive; hERG rescue: -3.5; KCNQ1 inh: inactive; KCNK9 inh: inactive

How did CC(C)(C)OC(=O)N1Cc2ccccc2C[C@H]1C(=O)NCC(=O)NCC1CCCO1 (stereo not given in full) do in these assays?
KCNK3 block: inactive; KCNQ1 pot: inactive; hERG rescue: -5.4; KCNQ1 inh: inactive; KCNK9 inh: inactive

What do the screens show for `Cn1c(CC(=O)NNC(=O)c2ccc(Cl)nc2)nc2ccccc21`?
KCNK3 block: inactive

What do the screens show for `COc1cccc(C(=O)N(Cc2nc(-c3cccc(C)c3)no2)C(C)C)c1OC`?
KCNK3 block: inactive; KCNQ1 pot: inactive; hERG rescue: -11.8; KCNQ1 inh: inactive; KCNK9 inh: inactive; KCNK9 inh conf: inactive; Kir2-1 spec: inactive; KCNK9 uninduced: inactive

What do the screens show for `Cc1cc(C)n(C(=O)c2ccc(Cl)c(F)c2F)n1`?
KCNK3 block: inactive; KCNQ1 pot: inactive; hERG rescue: -8.2; KCNQ1 inh: inactive; KCNK9 inh: inactive

Results for CCN(CC)S(=O)(=O)c1cc(NC(=O)c2cccc(N3C(=O)CCC3=O)c2)ccc1Cl ?
KCNK3 block: inactive; KCNQ1 pot: inactive; hERG rescue: -15.9; KCNQ1 inh: inactive; KCNK9 inh: inactive

How did CCOC(=O)C(Cc1ccccc1)NC(=O)CCc1c(C)nc2nc(C)nn2c1C (stereo not given) do in these assays?
KCNK3 block: inactive; KCNQ1 pot: inactive; hERG rescue: -10.5; KCNQ1 inh: inactive; KCNK9 inh: inactive

How did COC(=O)c1ccc(N/C(=N/S(=O)(=O)c2ccccc2)c2ccccc2)cc1 do in these assays?
KCNK3 block: inactive; KCNQ1 pot: inactive; hERG rescue: -13.3; KCNQ1 inh: inactive; KCNK9 inh: inactive

How did CC(=O)Nc1ccc(NC(=O)Nc2ccc3c(c2)N(C)C(=O)CS3)cc1 do in these assays?
KCNK3 block: inactive; KCNQ1 pot: inactive; hERG rescue: -6.0; KCNQ1 inh: inactive; KCNK9 inh: inactive

Results for Cc1ccc(CSCCNC(=O)CN(c2cc(C)ccc2C)S(C)(=O)=O)cc1 ?
KCNK3 block: inactive; KCNQ1 pot: inactive; hERG rescue: -15.1; KCNQ1 inh: inactive; KCNK9 inh: inactive; KCNK9 inh conf: inactive; Kir2-1 spec: inactive; KCNK9 uninduced: inactive
